{"source": "paper PMC6133219", "about": "(Anti-Cancer Drugs, 2018)", "key": {"MDA-MB-231-BrM2": {"test_system": "MDA-MB-231-BrM2", "assay": "Brain metastatic tumor model, intracranial MDA-MB-231-BrM2 in NSG mice", "type": "in vivo, mouse", "conditions": "for body weight loss: MDA-MB-231-BrM2 brain model, DZ-2384 10 mg/kg, paclitaxel 40 mg/kg", "how_it_was_run": "(§1)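 Cells were implanted intracranially into the right frontal lobe of female NSG mice (6–8 weeks): MDA-MB-231-BrM2 at 7.5×10^4 cells, or luciferase-expressing GCRC-1945 at 1×10^5 cells. Mice were randomized by bioluminescent tumor burden, then dosed iv biweekly for 2 weeks in cremophor EL:ethanol:saline (5:5:90). Imaging was weekly (D-luciferin 150 mg/kg ip, 10 min prior; photon flux). Survival was analysed by Kaplan–Meier log-rank and weights tracked.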"}, "GCRC-1945 PDX": {"test_system": "GCRC-1945 PDX", "assay": "Orthotopic TNBC PDX GCRC-1945 model in NSG mice", "type": "in vivo, mouse", "conditions": "for median survival: GCRC-1945 at MED (DZ-2384 1.25 mg/kg, paclitaxel 10 mg/kg), vehicle 36 days", "how_it_was_run": "(§2)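 PDX tumor fragments (1–1.5 mm3) were implanted into the left fat pad of female NSG mice (6–8 weeks), passaged ≤8 times. Mice were randomized at 100–250 mm3 and treated iv once weekly for 4 weeks, with doses set as fractions of each agent's MTD. Caliper volume was calculated as 4/3π[(a/2)×(b/2)^2]. Kaplan–Meier log-rank and Student's t-test were used.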"}, "[1]": {"type": "in vivo, mouse", "how_it_was_run": "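Female NSG mice bearing MDA-MB-231-BrM2 mammary fat pad tumors received a single iv bolus of 10 or 40 mg/kg, depending on compound, in cremophor:ethanol:saline (5:5:90); n=4 per time point. Sampling was at 0–24 h. Plasma was taken, then mice were perfused with 20 ml saline via the left ventricle before brain, heart, lung and tumor harvest. Homogenates were measured by LC–MS/MS; tissue/plasma AUC0–∞ ratios were calculated.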"}, "GCRC-2076 PDX": {"test_system": "GCRC-2076 PDX", "assay": "Orthotopic TNBC PDX GCRC-2076", "type": "in vivo, mouse", "conditions": "for median survival: GCRC-2076 at 0.5x MTD, vehicle 30 days", "how_it_was_run": "as §2"}, "[2]": {"test_system": "MDA-MB-231-LM2 lung metastases", "assay": "MDA-MB-231-LM2 lung metastases model in SCID-beige mice", "type": "in vivo, mouse", "conditions": "for antitumor effect: MDA-MB-231-LM2, DZ-2384 0.5, 1.5, 4.5 mg/kg, docetaxel 2, 4 mg/kg", "how_it_was_run": "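Female SCID-beige mice (6–8 weeks) received 2.5×10^5 MDA-MB-231-LM2 cells via lateral tail vein. About 2 weeks later, mice with confirmed lung metastases were randomized by bioluminescent burden. They then got four biweekly iv injections in cremophor EL:ethanol:saline (5:5:90). Weekly imaging used D-luciferin 150 mg/kg ip. Survival was analysed by Kaplan–Meier log-rank; body weight was measured 2–3 times weekly.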"}, "GCRC-1945": {"test_system": "GCRC-1945", "assay": "Brain metastatic tumor model, intracranial GCRC-1945 in NSG mice", "type": "in vivo, mouse", "conditions": "for body weight loss: GCRC-1945 brain model, DZ-2384 10 mg/kg, paclitaxel 40 mg/kg", "how_it_was_run": "as §1"}, "[3]": {"assay": "Maximum tolerated dose in nontumor bearing NSG mice", "type": "in vivo, mouse", "how_it_was_run": "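Each compound was given to four mice of the relevant strain as four biweekly iv injections. General condition was checked at least three times weekly. Endpoints were >20% weight loss for more than three consecutive days, death, or severe distress. Weights, clinical signs and survival were recorded until 1 week after the last dose.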"}, "[4]": {"conditions": "cited from earlier work"}, "RenCa tumors": {"test_system": "RenCa tumors", "assay": "RenCa syngeneic renal carcinoma model in Balb/c mice", "type": "in vivo, mouse", "conditions": "within the first 18 days of treatment", "how_it_was_run": "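Balb/c mice (6–8 weeks) were injected with 2.5×10^5 RenCa cells in the left lower flank, then randomized at 100–150 mm3 (n=7/group). On day 1 they got a single iv dose of test compound (14 mg/kg) or cremophor EL:ethanol:saline vehicle. From 4 days later, they received biweekly ip anti-CTLA-4 (9H10) or rat IgG2a isotype (2A3) at 10 mg/kg for 2 weeks. Individual tumor volumes were measured 2–3 times weekly.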"}, "[5]": {"conditions": "patients receiving docetaxel 100 mg/m^2 for TNBC; cited from earlier work"}}, "data": [{"molecule": "CC(C)[C@H](O)C(=O)N[C@H]1Cc2ccc3c(c2)[C@]2(C4=C(c5nc(CO)co5)N=C(O4)[C@H](C(C)(C)C)NC1=O)c1cc(F)ccc1N[C@@H]2O3", "note": "[DZ-2384]", "values": [{"measurement": "body weight loss", "setting": "MDA-MB-231-BrM2", "result": "less than 10%"}, {"measurement": "efficacy (tumor burden, median survival vs vehicle)", "setting": "MDA-MB-231-BrM2; intracranial MDA-MB-231-BrM2, MTD, iv biweekly for 2 weeks", "result": "efficacious"}, {"measurement": "antitumor efficacy", "setting": "GCRC-1945 PDX; GCRC-1945, 0.125x and 0.25x MTD", "result": "more effective than paclitaxel"}, {"measurement": "antitumor efficacy", "setting": "GCRC-1945 PDX; GCRC-1945, 0.5x MTD", "result": "equally effective"}, {"measurement": "median survival", "setting": "GCRC-1945 PDX", "result": 71, "unit": "days"}, {"measurement": "proportion that accumulates in the brain relative to plasma exposure", "setting": "[1]; AUC ratio brain/plasma, single iv dose at MTD, NSG mice", "result": 15, "unit": "%"}, {"measurement": "accumulation in tumor tissue relative to plasma", "setting": "[1]; AUC ratio tumor/plasma, single iv dose at MTD, NSG mice", "result": 18, "unit": "fold"}, {"measurement": "maximum concentration (Cmax) ratio in tumor relative to plasma", "setting": "[1]; single iv dose at MTD, NSG mice", "result": 1.3}, {"measurement": "antitumor efficacy", "setting": "GCRC-2076 PDX; GCRC-2076, 0.25x and 0.5x MTD", "result": "more effective than paclitaxel"}, {"measurement": "median survival", "setting": "GCRC-2076 PDX", "result": 88, "unit": "days"}, {"measurement": "tumor free mice (bioimaging)", "setting": "[2]; MDA-MB-231-LM2, 4.5 mg/kg, 5 months after treatment initiation", "result": "four of nine"}, {"measurement": "median survival", "setting": "[2]; MDA-MB-231-LM2, 4.5 mg/kg, vehicle 37 days", "result": "more than 150 days"}, {"measurement": "antitumor effect", "setting": "[2]", "result": "profound antitumor effect at all doses tested"}, {"measurement": "body weight loss", "setting": "GCRC-1945", "result": "less than 10%"}, {"measurement": "efficacy (tumor burden, median survival vs vehicle)", "setting": "GCRC-1945; intracranial GCRC-1945, MTD, iv biweekly for 2 weeks", "result": "efficacious"}, {"measurement": "maximum tolerated dose (MTD)", "setting": "[3]; nontumor bearing NSG mice, iv biweekly for 2 weeks", "result": 10, "unit": "mg/kg"}, {"measurement": "effects on peripheral nerves", "setting": "[4]; rat model of peripheral neuropathy, effective levels", "result": "no detrimental effects on peripheral nerves"}, {"measurement": "effect on tumor volume relative to vehicle control", "setting": "RenCa tumors", "result": "modest effects on tumor volume"}]}, {"molecule": "CC(=O)O[C@@]12CO[C@@H]1C[C@H](O)[C@@]1(C)C(=O)[C@H](O)C3=C(C)[C@@H](OC(=O)[C@H](O)[C@@H](NC(=O)OC(C)(C)C)c4ccccc4)C[C@@](O)([C@@H](OC(=O)c4ccccc4)[C@H]21)C3(C)C", "note": "[docetaxel, reference compound]", "values": [{"measurement": "antitumor effect", "setting": "[2]", "result": "effective at only the 4 mg/kg dose"}, {"measurement": "weight loss", "setting": "[2]; MDA-MB-231-LM2 model, 4 mg/kg docetaxel (MED)", "result": "more than 10%"}, {"measurement": "loss in digital and caudal nerve conduction velocity", "setting": "[4]; rat, docetaxel 10 mg/kg (lowest dose tested)", "result": "12–23%"}, {"measurement": "exposure in patients", "setting": "[5]", "result": "4810 to 5200", "unit": "ng·h/mL"}]}, {"molecule": "CC(=O)O[C@H]1C(=O)[C@@]2(C)[C@H]([C@H](OC(=O)c3ccccc3)[C@]3(O)C[C@H](OC(=O)[C@H](O)[C@@H](NC(=O)c4ccccc4)c4ccccc4)C(C)=C1C3(C)C)[C@]1(OC(C)=O)CO[C@@H]1C[C@@H]2O", "note": "[paclitaxel, reference compound]", "values": [{"measurement": "body weight loss", "setting": "MDA-MB-231-BrM2", "result": "less than 10%"}, {"measurement": "antitumor efficacy", "setting": "GCRC-1945 PDX; GCRC-1945, 0.5x MTD", "result": "equally effective"}, {"measurement": "median survival", "setting": "GCRC-1945 PDX", "result": 53, "unit": "days"}, {"measurement": "half-life", "setting": "[1]; female, NSG, mouse, tumor, iv, 40 mg/kg", "result": 19.1, "unit": "h"}, {"measurement": "antitumor efficacy", "setting": "GCRC-2076 PDX; GCRC-2076, 0.25x MTD", "result": "not effective"}, {"measurement": "median survival", "setting": "GCRC-2076 PDX", "result": 69, "unit": "days"}, {"measurement": "body weight loss", "setting": "GCRC-1945", "result": "less than 10%"}, {"measurement": "MTD at 2 weeks", "setting": "[3]; NSG, mouse, in vivo, iv", "result": 40, "unit": "mg/kg"}]}]}
